# Experimental data reported in PubChem BioAssay.
# The source made the active and inactive calls.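 How the source made its calls, unless noted: active means viability loss from added drug above about 55%, and viability with drug at most 40%, in both replicates (limit read from the data, passing the limit was not always enough); inconclusive means both conditions met in only one replicate; inactive means neither replicate meets both conditions.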
# How the values were obtained:
# [1] = HUVEC growth inhibition – cell-based, human, primary screen (AID 575;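 active means viability at or below 30% in both replicate assays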;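 further: 100% = median of untreated cell wells with 0.1% DMSO on each plate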); details: HUVEC proliferation, CellTiter-Glo luminescence, 72 h; at 10 µM; stronger effect = lower value
# Procedure, shortened: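 Test system: HUVEC primary cells. Quantity: 1250 endothelial cells in each well. Dosing: single-point 10 µM, DMSO 0.1% final. Incubation: 72 h treatment at 37 °C. Measured by: CTG luminescence. Control set: DMSO cell controls and MePR drug controls. Plate: collagen-coated 384-well format.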
# [2] = H69AR cell proliferation blockers – human, duplicate replicates, primary screen (AID 580;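 active means viability at or under a set limit in both replicates, limit being median viability minus 3 SD, cut at about 48% in these data, passing the limit was not always enough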;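 further: 100% = mean luminescence of untreated wells and 0% = no signal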); details: H69AR lung tumor cells viability, ATP luminescence, 72 h; at 10 µM; stronger effect = lower value
# [3] = MRP1 drug-resistance reversers in H69AR cells – cell-based, doxorubicin co-treatment, pilot screen (AID 601); details: CellTiter-Glo, 72 h, at 10 µM; for differential viability (reversal): stronger effect = higher value
# [4] = yeast transport mutant growth inhibition pilot in 384-well plates, post-Golgi transport modulator project (AID 636; in the data active means inhibition above about 31%); details: absorbance 615 nm, about 18 h, stronger effect = higher value
# [5] = growth suppression of yeast trafficking mutant, preliminary HTS, modulators of trafficking downstream of Golgi apparatus project, 1536-format plate, OD 615 nm (AID 637; in the data active means inhibition above about 30%); details: yeast transport mutant growth, absorbance 615 nm, 18 h; stronger effect = higher value
# [6] = H69AR cells + 2 uM doxorubicin, measured here: viability with 2 uM doxorubicin, stronger effect = lower value
# [7] = H69AR cells, compound alone cytotoxicity
SMILES,viability [1],viability [2],differential viability (reversal) ([3]; H69AR cells + 2 uM doxorubicin),"viability [3, 6] [%]","viability [3, 7] [%]",inhibition [4],inhibition [5]
C=CCn1c(=O)c(C(=O)Nc2ccccc2C(=O)OCC)c(O)c2ccccc21,84.3% (inactive),33% (active),-26.9% (inactive),60,33,-7.2% (inactive),6.83% (inactive)
COc1ccccc1C(=O)Nc1ccccc1C(=O)N1CCCC1,92.3% (inactive),96% (inactive),11.9% (inactive),84.1,96,-4.68% (inactive),1.27% (inactive)
COc1cccc(C(c2nnnn2Cc2ccccc2)N2CCN(C(=O)c3ccco3)CC2)c1OC (stereo not given),77.5% (inactive),82.3% (inactive),-9.06% (inactive),91.4,82.3,-1.84% (inactive),-6.35% (inactive)
CCOc1ccccc1OCC(=O)NCc1ccco1,84.3% (inactive),85.3% (inactive),0.205% (inactive),85.1,85.3,-3.6% (inactive),-0.32% (inactive)
CC1CC(C)CN(CCCNC(=O)c2ccc3c(c2)NC(=O)C(N2CCCCC2)S3)C1 (stereo not given),88.6% (inactive),87.8% (inactive),4.94% (inactive),82.8,87.8,2.4% (inactive),-7.14% (inactive)
c1ccc(Cn2nnnc2C(c2ccccn2)N2CCOCC2)cc1 (stereo not given),107% (inactive),94.3% (inactive),-2.14% (inactive),96.5,94.3,-3.25% (inactive),-6.51% (inactive)
CN1CCN(C(=O)c2ccccc2N(Cc2ccccc2)S(C)(=O)=O)CC1,93.3% (inactive),91.6% (inactive),6.72% (inactive),84.9,91.6,-6.1% (inactive),-6.35% (inactive)
OCCn1c(CSc2nnc(-c3ccco3)n2-c2ccccc2)nc2ccc(Cl)cc21,68.7% (inactive),84.9% (inactive),3.29% (inactive),81.7,84.9,-5.45% (inactive),-3.97% (inactive)
Cc1nc2ccc(NC(=O)NCc3ccco3)cc2s1,103% (inactive),90.6% (inactive),7.41% (inactive),83.2,90.6,-4.67% (inactive),9.37% (inactive)
CCOC(=O)c1cc2c(=O)n3cccc(C)c3nc2n(CCOC)c1=NC(=O)c1ccncc1,104% (inactive),82.6% (inactive),-10.1% (inactive),92.6,82.6,-4.13% (inactive),3.33% (inactive)
CCOc1cc(S(=O)(=O)NCc2ccc3c(c2)OCO3)ccc1F,95.4% (inactive),97.9% (inactive),4.41% (inactive),93.5,97.9,-4.8% (inactive),4.76% (inactive)
Cc1ccc(-c2nnnn2CS(=O)(=O)c2ccccc2)cc1,86.7% (inactive),96.4% (inactive),5.26% (inactive),91.1,96.4,-2.08% (inactive),-2.22% (inactive)
c1ccc2c(c1)C(=Nn1cnnc1)c1ccccc1-2,92.3% (inactive),92.4% (inactive),-4.35% (inactive),96.7,92.4,-0.39% (inactive),-3.02% (inactive)
S=c1[nH]c2ccc(Cl)cc2[nH]1,67.4% (inactive),84.9% (inactive),6.16% (inactive),78.7,84.9,-3.42% (inactive),6.35% (inactive)
Cc1nnc(SCC(=O)Nc2nccs2)s1,95.7% (inactive),93% (inactive),1.75% (inactive),91.3,93,-6.67% (inactive),-2.22% (inactive)
Cc1nc(C)c(C(=O)C2=C(O)C(=O)N(CCCn3ccnc3)C2c2ccccc2)s1 (stereo not given),94.5% (inactive),95% (inactive),0.995% (inactive),94.1,95,-0.13% (inactive),-2.54% (inactive)
COCc1[nH]nc2c1C(C1C=CCCC1)C(C#N)=C(N)O2 (stereo not given),68.9% (inactive),94.6% (inactive),-4.19% (inactive),98.8,94.6,-2.5% (inactive),-1.11% (inactive)
CC(C)c1nnc(NC(=O)CCC(=O)NCc2ccc3c(c2)OCO3)s1,103% (inactive),97.7% (inactive),-1.39% (inactive),99.1,97.7,-5.2% (inactive),2.86% (inactive)
Nn1cnnc1SCC(=O)Nc1ccc2c(c1)OCCO2,97.5% (inactive),97.1% (inactive),-1.08% (inactive),98.2,97.1,-4.4% (inactive),8.41% (inactive)
COc1ccc(Nc2ncc3c(n2)CC(c2ccc(OC)cc2)CC3=O)cc1 (stereo not given),84.4% (inactive),97.4% (inactive),3.81% (inactive),93.6,97.4,-4% (inactive),4.92% (inactive)
